Experimental findings from article PMC4834983 (Journal of medicinal chemistry, 2015) are described below.

SMILES strings stand for the structures.

The subject of one experiment is pYStat3. Briefly: Immunoblotting of pStat3 in treated U251MG cells. Format: cell-based, human. Particulars: for effect on pStat3 in treated tumor cells: 5 μM, glioma cells, immunoblotting. A digest of the protocol: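 Whole-cell lysates from U251MG cells given test compound at 5 μM for 0–24 h, or at 0–5 μM for 2 h. Immunoblotted for pY705Stat3 and total Stat3, with GAPDH as loading reference.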

For a further experiment, the target named is Stat3:Stat3 (Mus musculus, UniProt P42227). Put plainly: Cell-free EMSA, nuclear extracts pre-incubated with compound, hSIE probe. The experiment is classed as biochemical. Particulars: for Stat3:Stat3/DNA-binding activity (complexation), cell-free EMSA: 5 μM, 30 min pre-incubation, NIH3T3/v-Src nuclear extracts. In general terms: In EMSA bound probe runs differently from free probe, usually more slowly.

The subject of the next experiment is U251MG cells. Put plainly: CyQuant cell proliferation assay. Particulars: for activity against U251MG cell growth: 5 μM; for IC50: Homo sapiens, U-251, 72 h, read-out: IC50 cell proliferation U251MG. Format: cell-based, human. A digest of the protocol:
(§1)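 CyQuant DNA-dye proliferation assay on cultured cells after 72 h exposure to test compound. Viability expressed relative to DMSO-treated control cells.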

For the next experiment, the system named is Stat3. Put plainly: Stat3 DNA-binding activity/EMSA of nuclear extracts from treated glioma cells. The experiment is classed as cell-based, human. Particulars: for effect on Stat3 DNA-binding activity in treated tumor cells: 5 μM, glioma cells, EMSA; for IC50: Homo sapiens, U-251, read-out: IC50 Stat3 DNA-binding activity in treated cells.
A further experiment deals with MDA-MB-231 cells. Put plainly: CyQuant cell proliferation assay. Format: cell-based, human. Particulars: 5 μM. A digest of the protocol: as §1

Stat3:Stat3, sequence (P42227 2-770 limits assumed): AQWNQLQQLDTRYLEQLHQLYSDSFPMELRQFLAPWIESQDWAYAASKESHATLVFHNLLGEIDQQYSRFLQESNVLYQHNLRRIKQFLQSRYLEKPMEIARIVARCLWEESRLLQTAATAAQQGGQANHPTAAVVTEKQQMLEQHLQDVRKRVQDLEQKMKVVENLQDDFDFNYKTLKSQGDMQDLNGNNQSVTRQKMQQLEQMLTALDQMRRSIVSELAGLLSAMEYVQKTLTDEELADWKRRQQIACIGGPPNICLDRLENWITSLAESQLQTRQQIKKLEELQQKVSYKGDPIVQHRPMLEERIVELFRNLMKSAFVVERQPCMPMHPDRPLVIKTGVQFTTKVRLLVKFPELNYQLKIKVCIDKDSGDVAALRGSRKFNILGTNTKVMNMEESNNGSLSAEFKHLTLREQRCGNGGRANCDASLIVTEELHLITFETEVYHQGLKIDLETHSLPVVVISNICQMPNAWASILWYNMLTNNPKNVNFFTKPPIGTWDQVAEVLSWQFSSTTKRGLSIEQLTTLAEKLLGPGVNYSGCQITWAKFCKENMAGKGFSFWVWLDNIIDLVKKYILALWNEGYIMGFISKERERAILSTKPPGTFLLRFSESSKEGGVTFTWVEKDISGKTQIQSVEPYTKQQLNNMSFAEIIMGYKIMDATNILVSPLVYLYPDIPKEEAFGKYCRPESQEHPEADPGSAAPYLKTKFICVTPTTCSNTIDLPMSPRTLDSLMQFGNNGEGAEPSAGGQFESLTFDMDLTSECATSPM

As for `C/C=C(\C)C(=O)O[C@H]1C[C@@H](C)[C@]2(O)CC[C@](C)(/C=C3/OC(=O)C(CO)=C31)O2` [Compound 8], the “effect on pStat3 in treated tumor cells” value in the experiment on pYStat3 is reported as “little impact”. On Stat3:Stat3, the “Stat3:Stat3/DNA-binding activity (complexation), cell-free EMSA” value was “only weakly inhibited”.
For `C[C@@H]1C[C@H](O)C2=C(CO)C(=O)O/C2=C/[C@@]2(C)CC[C@]1(O)O2` [Compound 14] the same measures were “little impact” and “only weakly inhibited”.
For `C=C(C)C(=O)O[C@H]1C[C@@H](C)[C@]2(O)CC[C@](C)(/C=C3/OC(=O)C(CO)=C31)O2` [Compound 18], in the experiment on pYStat3, the “effect on pStat3 in treated tumor cells” value was “little impact”. Further, the “Stat3:Stat3/DNA-binding activity (complexation), cell-free EMSA” value on Stat3:Stat3 is on record as “only weakly inhibited”.
In the case of `C/C=C(/C)C(=O)O[C@H]1C[C@@H](C)[C@]2(O)CC[C@](C)(/C=C3/OC(=O)C(CO)=C31)O2` [Compound 19], the “effect on pStat3 in treated tumor cells” value in the experiment on pYStat3 is “little impact”. The “Stat3:Stat3/DNA-binding activity (complexation), cell-free EMSA” value on Stat3:Stat3 is on record as “only weakly inhibited”.
Turning to `C/C(=C\CO)C(=O)O[C@H]1C[C@@H](C)[C@]2(O)CC[C@](C)(/C=C3/OC(=O)C(CO)=C31)O2` [Compound 21], in the experiment with pYStat3, the “effect on pStat3 in treated tumor cells” value was “little impact”. On Stat3:Stat3, the “Stat3:Stat3/DNA-binding activity (complexation), cell-free EMSA” value is recorded as “only weakly inhibited”.
For the compound `C=C(C)C(=O)O[C@H]1C[C@@H](C)[C@]2(OC)CC[C@](C)(/C=C3/OC(=O)C(CO)=C31)O2` [Compound 28], the “effect on pStat3 in treated tumor cells” value in the experiment on pYStat3 is “little impact”. Also, the “Stat3:Stat3/DNA-binding activity (complexation), cell-free EMSA” value at Stat3:Stat3 is “only weakly inhibited”.
Turning to `CCC(C)C(=O)OCC1=C2/C(=C\[C@@]3(C)CC[C@](O)(O3)[C@H](C)C[C@@H]2O)OC1=O` (some centres unmarked) [Compound 29], in the experiment with pYStat3, the “effect on pStat3 in treated tumor cells” value is listed as “little effect”. Besides, at Stat3:Stat3, the “Stat3:Stat3/DNA-binding activity (complexation), cell-free EMSA” value is recorded as “moderate inhibitory effects”. For the same compound, the “activity against U251MG cell growth” value in the experiment with U251MG cells was “weakly-active or inactive”.
In the case of `C[C@@H]1C[C@H](O)C2=C(COC(=O)/C=C/c3ccccc3)C(=O)O/C2=C/[C@@]2(C)CC[C@]1(O)O2` [Compound 30], in the experiment with Stat3, the “effect on Stat3 DNA-binding activity in treated tumor cells” value (from here on “effect on Stat3 DNA-binding activity”) is listed as “suppressed” and the IC50 lay within 0.5 to 2.5 µM. The “effect on pStat3 in treated tumor cells” value in the experiment on pYStat3 is “suppressed”. Also, the “Stat3:Stat3/DNA-binding activity (complexation), cell-free EMSA” value at Stat3:Stat3 is reported as “diminished”. Moreover, in the experiment on U251MG cells, the “activity against U251MG cell growth” value is “retained or improved the inhibitory potency” and the IC50 lay within 1 to 1.2 µM.
Regarding `CC(C)=CC(=O)OCC1=C2/C(=C\[C@@]3(C)CC[C@](O)(O3)[C@H](C)C[C@@H]2O)OC1=O` [Compound 32], the “effect on pStat3 in treated tumor cells” value with pYStat3 was “moderate effect”. The “Stat3:Stat3/DNA-binding activity (complexation), cell-free EMSA” value at Stat3:Stat3 is “diminished”. The “activity against U251MG cell growth” value with U251MG cells is “weakly-active or inactive”.
In the case of `CC(C)=CCCC(C)CC(=O)OCC1=C2/C(=C\[C@@]3(C)CC[C@](O)(O3)[C@H](C)C[C@@H]2O)OC1=O` (some centres unmarked) [Compound 33], in the experiment on Stat3, the “effect on Stat3 DNA-binding activity” value was “suppressed” and the IC50 fell in the range of 0.5 to 2.5 µM. In addition, in the experiment with pYStat3, the “effect on pStat3 in treated tumor cells” value is recorded as “suppressed”. Also, the “Stat3:Stat3/DNA-binding activity (complexation), cell-free EMSA” value at Stat3:Stat3 is “diminished”. Moreover, in the experiment with U251MG cells, the “activity against U251MG cell growth” value is “retained or improved the inhibitory potency” and the IC50 lay within 1 to 1.2 µM.
For `C[C@@H]1C[C@H](O)C2=C(COC(=O)/C=C/c3ccc(F)cc3)C(=O)O/C2=C/[C@@]2(C)CC[C@]1(O)O2` [Compound 34], the “effect on MDA-MB-231 cell growth” value in the experiment on MDA-MB-231 cells is “strongly inhibited”. The “Stat3:Stat3/DNA-binding activity (complexation), cell-free EMSA” value on Stat3:Stat3 is reported as “diminished”. In the experiment on U251MG cells, the “activity against U251MG cell growth” value was “retained or improved the inhibitory potency”.
Regarding `C[C@@H]1C[C@H](O)C2=C(COC(=O)/C=C/c3ccc(C(F)(F)F)cc3)C(=O)O/C2=C/[C@@]2(C)CC[C@]1(O)O2` [Compound 35], at Stat3:Stat3, the “Stat3:Stat3/DNA-binding activity (complexation), cell-free EMSA” value is recorded as “diminished”. For the same compound, the “activity against U251MG cell growth” value in the experiment on U251MG cells is on record as “retained or improved the inhibitory potency”.
On to `C[C@@H]1C[C@H](O)C2=C(COC(=O)CCc3ccccc3)C(=O)O/C2=C/[C@@]2(C)CC[C@]1(O)O2` [Compound 36], for which, in the experiment with Stat3, the “effect on Stat3 DNA-binding activity” value is on record as “suppressed” and the IC50 is 0.5 to 2.5 µM. Further, in the experiment on pYStat3, the “effect on pStat3 in treated tumor cells” value is listed as “suppressed”. The “Stat3:Stat3/DNA-binding activity (complexation), cell-free EMSA” value on Stat3:Stat3 was “diminished”. Also, in the experiment with U251MG cells, the “activity against U251MG cell growth” value is reported as “retained or improved the inhibitory potency” and the IC50 lay within 1 to 1.2 µM.
Take `CCCC(CCC)C(=O)OCC1=C2/C(=C\[C@@]3(C)CC[C@](O)(O3)[C@H](C)C[C@@H]2O)OC1=O` [Compound 37]: the “effect on MDA-MB-231 cell growth” value in the experiment with MDA-MB-231 cells is recorded as “strongly inhibited”. The “Stat3:Stat3/DNA-binding activity (complexation), cell-free EMSA” value at Stat3:Stat3 was “diminished”. For the same compound, in the experiment on U251MG cells, the “activity against U251MG cell growth” value is listed as “retained or improved the inhibitory potency”.
For `C/C=C(\C)C(=O)OCC1=C2/C(=C\[C@@]3(C)CC[C@](OC)(O3)[C@H](C)C[C@@H]2OC(=O)/C(C)=C/C)OC1=O` [Compound 39], in the experiment with Stat3, the “effect on Stat3 DNA-binding activity” value is recorded as “suppressed” and the IC50 lay in the range of 0.5 to 2.5 µM. Also, the “effect on pStat3 in treated tumor cells” value in the experiment on pYStat3 is “suppressed”. In addition, the “effect on MDA-MB-231 cell growth” value in the experiment on MDA-MB-231 cells is on record as “strongly inhibited”. Moreover, the “Stat3:Stat3/DNA-binding activity (complexation), cell-free EMSA” value at Stat3:Stat3 was “diminished”. For the same compound, the “activity against U251MG cell growth” value with U251MG cells was “retained or improved the inhibitory potency”.
On to `C/C=C(\C)C(=O)O[C@H]1C[C@@H](C)[C@]2(OC)CC[C@](C)(/C=C3/OC(=O)C(COC(=O)/C=C/c4ccccc4)=C31)O2` [Compound 40], for which the “effect on MDA-MB-231 cell growth” value in the experiment with MDA-MB-231 cells was “strongly inhibited”. Also, the “Stat3:Stat3/DNA-binding activity (complexation), cell-free EMSA” value at Stat3:Stat3 is “moderate inhibitory effects”. Also, in the experiment on U251MG cells, the “activity against U251MG cell growth” value is “retained or improved the inhibitory potency”.
Turning to `CCN1C(=O)C=CC1=O` [NEM, N-ethylmaleimide, reference compound], the “Stat3:Stat3/DNA complexation, dose-dependent” value on Stat3:Stat3 (Fig. S3B) was “inhibits”.
Regarding `C=C1C(=O)O[C@H]2[C@H]1CC/C(C)=C/CC[C@@]1(C)O[C@@H]21` [parthenolide, reference compound], the “Stat3 activity in tumor cells, control compounds” value in the experiment on pYStat3 (Fig. S5E(ii)) is listed as “did not inhibit”. For the same compound, the “cell growth activity, control compounds” value with U251MG cells (panel of cell lines, Fig. S5E(i)) is on record as “poorly-active or non-specific in activity”.
